Legend:
Vasopressin V2 receptor = Vasopressin V2 receptor (Rattus norvegicus, UniProt Q00788); assay: Inhibition of radioligand [3H]-AVP binding to the vasopressin V2 receptor in rat kidney tissue
How it was run: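 [3H]AVP (80–90 Ci/mmol) at 2 nM competed on crude membranes from male rat kidney medulla (V2 sites). Equilibrium 30 min at 30 °C in 100 mM Tris-HCl, 5 mM MgCl2, 0.1% BSA, 50 μM PMSF, 50 μg/mL bacitracin, pH 8.0. Nonspecific binding with 10 μM unlabeled AVP. Glass-fiber filtration. IC50 by linear regression of % inhibition vs log concentration, seven concentrations.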

Oxytocin receptor = biological target: T1, Oxytocin receptor (Rattus norvegicus, UniProt P70536); assay: Inhibition of radioligand [3H]oxytocin binding at the oxytocin (OT) receptor in rat uterine tissue
T1 sequence (P70536 whole entry): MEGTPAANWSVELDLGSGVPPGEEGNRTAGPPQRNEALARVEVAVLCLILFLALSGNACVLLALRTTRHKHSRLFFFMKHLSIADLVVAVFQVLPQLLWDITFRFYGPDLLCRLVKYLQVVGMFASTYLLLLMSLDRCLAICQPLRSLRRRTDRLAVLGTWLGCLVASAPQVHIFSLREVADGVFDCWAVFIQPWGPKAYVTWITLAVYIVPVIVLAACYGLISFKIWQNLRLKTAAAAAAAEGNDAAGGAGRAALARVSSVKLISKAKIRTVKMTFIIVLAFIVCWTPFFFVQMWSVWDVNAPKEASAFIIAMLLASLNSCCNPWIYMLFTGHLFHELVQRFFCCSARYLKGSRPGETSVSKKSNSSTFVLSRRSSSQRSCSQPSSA
How it was run: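 Uteri taken from rats given diethylstilbestrol dipropionate (0.3 mg/kg ip, 18–24 h before), crude membranes. 1 nM [3H]OT (30–60 Ci/mmol), equilibrium 60 min at 22 °C in 50 mM Tris-HCl, 5 mM MgCl2, 0.1% BSA, pH 7.4. Nonspecific binding with 1 mM unlabeled OT. Filtered on glass fiber. Initial single-concentration screen, then IC50 from seven concentrations by linear regression.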

Vasopressin V1 receptor = Vasopressin V1 receptor (Rattus norvegicus, UniProt P48974+P30560); assay: Inhibition of radioligand [3H]AVP binding to the vasopressin V1 receptor in rat liver tissue
How it was run: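 Crude membranes from male rat liver (V1 sites) competed with 1 nM [3H]AVP (80–90 Ci/mmol). Equilibrium 30 min, 30 °C, buffer 100 mM Tris-HCl, 5 mM MgCl2, 0.1% BSA, 50 μM PMSF, 50 μg/mL bacitracin, pH 8.0. 10 μM unlabeled AVP for nonspecific binding. Filtration through glass-fiber filters. IC50 from linear regression over seven concentrations.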

Sequence of Vasopressin V2 receptor (Q00788 whole entry): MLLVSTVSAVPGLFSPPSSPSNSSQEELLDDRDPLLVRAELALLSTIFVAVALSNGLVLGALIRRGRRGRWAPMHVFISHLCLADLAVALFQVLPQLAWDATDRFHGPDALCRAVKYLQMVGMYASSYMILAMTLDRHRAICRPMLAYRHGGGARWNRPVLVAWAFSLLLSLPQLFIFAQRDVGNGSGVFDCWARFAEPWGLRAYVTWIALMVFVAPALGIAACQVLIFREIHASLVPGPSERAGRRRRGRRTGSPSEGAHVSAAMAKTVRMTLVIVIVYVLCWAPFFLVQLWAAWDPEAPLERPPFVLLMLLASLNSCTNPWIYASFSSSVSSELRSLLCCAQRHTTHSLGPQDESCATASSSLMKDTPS

SMILES	IC50 (Vasopressin V2 receptor) [µM]	IC50 (Oxytocin receptor) [nM]	IC50 (Vasopressin V1 receptor) [nM]
CC1(C)[C@@H]2CC[C@@]1(CS(=O)(=O)N1CCC3(C=Cc4ccccc43)CC1)[C@@](O)(CN1C(=O)CCC1=O)C2	> 3	110	3000
CC1NC(=O)N([C@H]2C[C@H]3CC[C@]2(CS(=O)(=O)N2CCC4(CCc5ccccc54)CC2)C3(C)C)C1=O (stereo not given in full)	2.1	14	710
CC1(C)[C@@H]2CC[C@@]1(CS(=O)(=O)N1CCC3(CCc4ccccc43)CC1)[C@H](NC(=O)Cc1c[nH]cn1)C2	13	830	5100
CCCS(=O)(=O)N[C@H]1C[C@H]2CC[C@]1(CS(=O)(=O)N1CCC3(CCc4ccccc43)CC1)C2(C)C	10	310	> 1000
CC(C(=O)N[C@H]1C[C@H]2CC[C@]1(CS(=O)(=O)N1CCC3(CCc4ccccc43)CC1)C2(C)C)c1cn(C)cn1 (stereo not given in full)	> 3	60	3000
CC1(C)[C@@H]2CC[C@@]1(CS(=O)(=O)N1CCC3(CCc4ccccc43)CC1)[C@@H](N1C(=O)C3CCC(=N)N3C1=O)C2 (stereo not given in full)	3.8	21	1100
CC1(C)[C@@H]2CC[C@@]1(CS(=O)(=O)N1CCC3(CCc4ccccc43)CC1)[C@@H](N1C(=O)NC(Cc3cccnc3)C1=O)C2 (stereo not given in full)	> 0.3	36	> 300
CC1(C)[C@@H]2CC[C@@]1(CS(=O)(=O)N1CCC3(CCc4ccccc43)CC1)[C@@H](N1CCNC1=O)C2	> 3	100	> 300
CC1(C)[C@@H]2CC[C@@]1(CS(=O)(=O)N1CCC3(CCc4ccccc43)CC1)[C@@H](NC(=O)Cc1csc(N)n1)C2	> 3	170	> 3000
CC1(C)[C@@H]2CC[C@@]1(CS(=O)(=O)N1CCC3(C=Cc4ccccc43)CC1)[C@@](O)(CNC(=O)[C@@H](N)CCC(N)=O)C2	3	90	> 300
CC(C)[C@@H](N)C(=O)N[C@H]1C[C@H]2CC[C@]1(CS(=O)(=O)N1CCC3(CCc4ccccc43)CC1)C2(C)C	> 3	110	3000
CC1(C)[C@@H]2CC[C@@]1(CS(=O)(=O)N1CCC3(CCc4ccccc43)CC1)[C@@H](NC(=O)/C=C/c1c[nH]cn1)C2	20	150	5200
CC1(C)[C@@H]2CC[C@@]1(CS(=O)(=O)N1CCC3(CCc4ccccc43)CC1)[C@@H](NC(=O)CC1CCCNC1)C2 (stereo not given in full)	12	130	1500
CC1(C)[C@@H]2CC[C@@]1(CS(=O)(=O)N1CCC3(CCc4ccccc43)CC1)[C@@H](NC(=O)Cc1ccncc1)C2	10	120	> 1000
CC1(C)[C@@H]2CC[C@@]1(CS(=O)(=O)N1CCC3(C=Cc4ccccc43)CC1)[C@@](O)(CNC(=O)Cc1cccnc1)C2	4.5	53	890
CC1(C)[C@@H]2CC[C@@]1(CS(=O)(=O)N1CCC3(CCc4ccccc43)CC1)[C@H](NC(=O)Cc1ccccc1)C2	10	1000	> 1000
CC1(C)[C@@H]2CC[C@@]1(CS(=O)(=O)N1CCC3(CCc4ccccc43)CC1)[C@@H](NC(=O)C(N)CCCO)C2 (stereo not given in full)	6.2	80	1700
Cn1cnc(CC(=O)N[C@H]2C[C@H]3CC[C@]2(CS(=O)(=O)N2CCC4(CCc5ccccc54)CC2)C3(C)C)c1	9.4	65	4500
CC1(C)[C@@H]2CC[C@@]1(CS(=O)(=O)N1CCC3(C=Cc4ccccc43)CC1)[C@@](O)(CCNC(=O)c1ccccc1)C2	23	220	4600
CC1(C)[C@@H]2CC[C@@]1(CS(=O)(=O)N1CCC3(CCc4ccccc43)CC1)[C@@H](NC(=O)C1CNC(=O)N1)C2 (stereo not given in full)	> 3	92	> 3000

SMILES	IC50 (Vasopressin V2 receptor) [µM]	IC50 (Oxytocin receptor) [nM]	IC50 (Vasopressin V1 receptor) [nM]
CC1(C)[C@@H]2CC[C@@]1(CS(=O)(=O)N1CCC3(CCc4ccccc43)CC1)[C@@H](NC(=O)Cc1[nH]cnc1Br)C2	15	110	8100
CC1(C)[C@H]2CC[C@]1(CS(=O)(=O)N1CCC3(CCc4ccccc43)CC1)[C@H](NC(=O)Cc1c[nH]cn1)C2	> 3	1200	> 3000
CC1(C)[C@@H]2CC[C@@]1(CS(=O)(=O)N1CCC3(CCc4ccccc43)CC1)/C(=N\O)C2	13	450	3200
CC1(C)[C@@H]2CC[C@@]1(CS(=O)(=O)N1CCC3(C=Cc4ccccc43)CC1)[C@@](O)(CNC(=O)C1CN3CCC1CC3)C2 (stereo not given in full)	6.1	57	470
CC1(C)[C@@H]2CC[C@@]1(CS(=O)(=O)N1CCC3(C=Cc4ccccc43)CC1)[C@@](O)(CCNC(=O)c1ccccn1)C2	> 1	120	> 1000
CCN(CC)C(CCS(C)(=O)=O)C(=O)N[C@H]1C[C@H]2CC[C@]1(CS(=O)(=O)N1CCC3(CCc4ccccc43)CC1)C2(C)C (stereo not given in full)	1.5	30	2100
CC1(C)[C@@H]2CC[C@@]1(CS(=O)(=O)N1CCC3(CCc4ccccc43)CC1)[C@@H](N1C(=O)NC(=O)C1=O)C2	16	180	9200
CN1CC(=O)N([C@H]2C[C@H]3CC[C@]2(CS(=O)(=O)N2CCC4(CCc5ccccc54)CC2)C3(C)C)C1=O	2.7	14	960
CC1(C)[C@@H]2CC[C@@]1(CS(=O)(=O)N1CCC3(CCc4ccccc43)CC1)[C@@](O)(CN1CCCC1=O)C2	> 3	150	3000
CC(C)C[C@@H](N)C(=O)N[C@H]1C[C@H]2CC[C@]1(CS(=O)(=O)N1CCC3(CCc4ccccc43)CC1)C2(C)C	> 3	580	> 3000
CC1(C)[C@@H]2CC[C@@]1(CS(=O)(=O)N1CCC3(C=Cc4ccccc43)CC1)[C@@](O)(CNC(=O)CC13CC4CC(CC(C4)C1)C3)C2	> 3	480	> 3000
CC1(C)[C@@H]2CC[C@@]1(CS(=O)(=O)N1CCC3(CCc4ccccc43)CC1)[C@@H](NC(=O)C(CCS(C)(=O)=O)NC(=O)CN)C2 (stereo not given in full)	1.1	4.1	440
CC1(C)[C@@H]2CC[C@@]1(CS(=O)(=O)N1CCC3(CCc4ccccc43)CC1)[C@@H](N1C(=O)NC(CNc3n[nH]c(N)n3)C1=O)C2 (stereo not given in full)	0.45	6.7	120
CC1(C)[C@@H]2CC[C@@]1(CS(=O)(=O)N1CCC3(CCc4ccccc43)CC1)[C@@H](NC(N)=O)C2	> 3	460	> 3000
CC1(C)[C@@H]2CC[C@@]1(CS(=O)(=O)N1CCC3(CCc4ccccc43)CC1)[C@@H](NC(=O)Cc1nnn[nH]1)C2	> 3	220	> 3000
CC1(C)[C@@H]2CC[C@@]1(CS(=O)(=O)N1CCC3(C=Cc4ccccc43)CC1)[C@@](O)(CCNC(=O)c1cccnc1)C2	6	97	1900
CC1(C)[C@@H]2CC[C@@]1(CS(=O)(=O)N1CCC3(CCc4ccccc43)CC1)[C@@H](N1C(=O)CC(CC(=O)Nc3nn[nH]n3)C1=O)C2 (stereo not given in full)	2.4	13	770
CC1(C)[C@@H]2CC[C@@]1(CS(=O)(=O)N1CCC3(CCc4ccccc43)CC1)[C@@H](NC(=O)CCc1cccnc1)C2	> 3	180	> 3000
CC1(C)[C@@H]2CC[C@@]1(CS(=O)(=O)N1CCC3(CCc4ccccc43)CC1)[C@@H](N1C(=O)CCC1=O)C2	1.7	11	910
CC1(C)[C@@H]2CC[C@@]1(CS(=O)(=O)N1CCC3(CCc4ccccc43)CC1)[C@@H](NC(=O)Cn1cnnn1)C2	10	140	> 1000
